# Experimental data of several laboratories.
# Protocols differ between the studies behind these lines.
# Target: Death-associated protein kinase 2 (DAPK2, Homo sapiens, UniProt Q9UIK4)
Compound,assay,conditions,remaining binding [%]
c1cnn2ncc(-c3ccnc(N4CCC45COC5)n3)c2c1,binding,1 µM,70
C=CC(=O)N1CCC(C(=O)NCC(=O)N2CCN(c3nc(-c4cnc(N)nc4C(F)F)nc(N4CCOCC4)n3)CC2)CC1,"binding, competition with immobilised ligand",1 µM,95
c1cncc(-c2cccc(Nc3nccc(NC4CCCCC4)n3)c2)c1,"binding, competition with immobilised ligand",10 µM,84
CNC(=O)[C@@H]1CC[C@@H](n2c(-c3ccc4cnccc4c3)nc3ccc(C(=O)NCc4cccc(C(N)=O)c4)cc32)C1,"binding, competition with immobilised ligand",1 µM,100
N[C@@H]1CCN(c2nccc(-c3cnn4ncccc34)n2)C1,binding,1 µM,100
O=C(NCCCN1CCOCC1)c1ccc(Nc2ncc(Cl)c(-c3ccc(Cl)s3)n2)cc1,"binding, competition with immobilised ligand",1 µM,38
CN(c1ccnc(CNc2nc(Nc3ccc4c(c3)CC(=O)N4)ncc2C(F)(F)F)n1)S(C)(=O)=O,"cell-free assay, competition with immobilised ligand",1 µM,58
O=C(c1ccc(Nc2nccc(-c3cc4ccccc4s3)n2)cc1)N1CCC(N2CCCC2)CC1,"binding, competition with immobilised ligand",1 µM,19
CN(c1nccc(-c2cnn3ncccc23)n1)C1CC1,binding,1 µM,76
CN(C)C(=O)Cn1cc(-c2nc(C3(c4ccc(-c5cnc(N)nc5)cc4)CC3)no2)cn1,"cell-free assay, competition with immobilised ligand",1 µM,86
O=C(Nc1c[nH]nc1C(=O)NC1CCNCC1)c1cc(F)cc(F)c1,"binding, competition with immobilised ligand",1 µM,100
CC(=O)C1=C(C)N(c2cccc(C(F)(F)F)c2)C(=O)N[C@@H]1c1ccc(C#N)nc1,"cell-free assay, competition with immobilised ligand",1 µM,79.2
F[C@@H]1CCN(c2nccc(-c3cnn4ncccc34)n2)C1,binding,1 µM,100
COc1cnc(Nc2cccc(S(N)(=O)=O)c2)nc1N1CCN(c2ccccc2)C(=O)C1,"binding, competition with immobilised ligand",1 µM,100
Cn1nc(C(F)(F)F)cc1-c1cnc(N2CCc3cc(S(=O)(=O)Nc4c(F)cc(Cl)cc4F)cc(N4CCCC4=O)c32)nc1,"cell-free assay, competition with immobilised ligand",1 µM,94
C[C@@H]1CCN(c2nccc(-c3cnn4ncccc34)n2)C1,binding,1 µM,85
COc1ncc2cc3ccccc3nc2c1C#N,"cell-free assay, competition with immobilised ligand",5 µM,97
Cc1cnc(Nc2ccc(C(=O)N3CCC(N4CCCC4)CC3)cc2)nc1-c1cc2ccccc2s1,"binding, competition with immobilised ligand",1 µM,8.9
CCS(=O)(=O)c1cc2cc(C[C@](O)(CC(C)(C)c3ccc(F)cc3C(N)=O)C(F)(F)F)[nH]c2cn1,"cell-free assay, competition with immobilised ligand",1 µM,90
CC1CCCN1c1nccc(-c2cnn3ncccc23)n1 (stereo not shown),binding,1 µM,86
COc1cccc(CNC(=O)c2nc3scc(COCc4ccc(C(=O)O)cc4)c3c(=O)[nH]2)c1,"cell-free assay, competition with immobilised ligand",1 µM,83.1
Nc1ncc2c(n1)-c1c([nH]c3ccc(C#CC4CC4)cc13)CCCC2,"binding, competition with immobilised ligand",1 µM,100
